Assay outcomes as filed in PubChem BioAssay.
In the library only some 3% were active in any assay of this set; here they are far more common.
T cruzi repl: blocks replication of Trypanosoma cruzi | T. cruzi beta-gal in NIH3T3, luminescence, 90 h | inhibition, % (concentration not given with the values) | hit rate 1.4% among 300,000 | AID 1885;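 active = mean inhibition across valid replicates above about 55%, limit read from the data; inconclusive = mean below that limit but half or more replicates reach it; inactive = mean below it, under half of replicates reach it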;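 note: signal also drops with host cell toxicity which is not excluded here; higher percent means less beta-gal luminescence so fewer parasites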
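System: mouse NIH/3T3 fibroblasts infected with β-gal-expressing T. cruzi Tulahuen C4 / Input: NIH/3T3 cells, 5,000 per well / Buffer or medium: Low-serum DMEM with 2% FBS / Probe or stimulus: 5000 reporter trypomastigotes per well / Schedule: ≥90 h infection period, 3 h prior cell attachment / Measured by: GalScreen luminescence, 60 min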
N-glyco inh: blocks N-linked glycosylation in D54 reporter cells; hit rate 0.23% among 360,000; D54 ERlucT glycosylation luciferase reporter, 24 h; percent of 100 nM tunicamycin response; reporter increase, % at 12.5 µM; AID 588692;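 active = mean luciferase reporter signal, scaled so untreated is 0 and the glycosylation-blocking control 100, at or above a set limit in every replicate; inconclusive = mean reaches the limit but not every replicate does; inactive = mean below the limit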;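 note: luciferase carries N-glycosylation sites so blocking glycosylation raises the light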
PvdQ inh: P. aeruginosa PvdQ acylase inhibition | inhibition, % at 10 µM | hit rate 0.063% among 340,000 | purified PvdQ acylase, fluorescence plate reader | AID 488965; in the data active = inhibition above about 30%, passing the limit was not always enough; inconclusive = no clear call, values can overlap the other calls
CaV13 ICDI inh: Primary screen for inhibitors of IQ motif and Ca2+-dependent inactivation inhibitor domain binding in CACNA1D, Förster resonance energy transfer in living cells, …. HEK cells, CFP/YFP FRET ICDI-IQ, plate reader, 10 min; percent FRET-ratio fall versus neutral wells. inhibition, % at 12.3 µM. hit rate 0.098% among 340,000. AID 743397;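 active = mean replicate inhibition of at least 30% and at least 1% of replicates passing that level; inconclusive = only one of the two criteria is met; inactive = neither criterion is met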
HSF1 activator: increases HSF-1 driven luciferase reporter signal | NIH3T3-HGL HSF-1 luciferase reporter, MG132, 8 h; 100% = twice DMSO control signal | activation, % at 9 µM | hit rate 1.7% among 300,000;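 active = mean replicate activation of at least 50% with a set share of replicates each reaching 50%; inconclusive = only one of those two conditions met; inactive = mean below 50% and too few replicates reaching it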
PfHsp90 yeast 2: inhibits growth of yeast expressing Plasmodium falciparum Hsp90. inhibition, % at 9.4 µM. S. cerevisiae expressing PfHsp90, BacTiter-Glo ATP, 48 h; yeast lacking PDR1 and PDR3 efflux regulators. hit rate 0.32% among 310,000;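 active = every replicate shows inhibition above about 80%, whatever the replicate mean, limit read from the data; inconclusive = mean inhibition reaches the set limit but some replicate falls short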
Each line names hits and unclear results; the compound was inactive in the other large screens.

CCOC(=O)c1c(NC(=O)CN2CCCCC2)sc2c1CCN(C(=O)OCC)C2	T cruzi repl 60
CC1(C)CC(=O)C(C(c2ccc3c(c2)OCO3)C2C(=O)CC(C)(C)CC2=O)C(=O)C1	none (no result: T cruzi repl, PvdQ inh, HSF1 activator, PfHsp90 yeast 2)
COc1ccc(C2Nc3ccccc3C(=O)N2c2ccc(C)cc2)cc1COc1ccccn1 (centres undefined)	HSF1 activator 58
c1coc(Cn2c(-c3ccco3)nc3ccccc32)c1	none (no result: CaV13 ICDI inh)
Cc1ccccc1-c1cc2nc(NCCN3CCCC3)n(C)c(=O)c2s1	none (no result: T cruzi repl, PvdQ inh, HSF1 activator, PfHsp90 yeast 2)
CC12COC3(C(=O)Nc4ccc5ccccc5c4)CC1CCC32C (centres undefined)	HSF1 activator 62
COc1cccc(C(=O)N[C@H](C(=O)N2CCC[C@H]2C(=O)NCCc2ccccc2Cl)C2CCCCC2)c1	none (no result: T cruzi repl, N-glyco inh, PvdQ inh, HSF1 activator, PfHsp90 yeast 2)
O=C1NN(c2ccccc2)C(=O)/C1=C/c1ccc(Sc2ccc(Cl)cc2)o1	N-glyco inh 35.0
COc1cc(C2C(C#N)=C(N)Oc3cc(O)ccc32)cc(OC)c1OC (centres undefined)	N-glyco inh 46.0
CN(C)CCN(C(=O)c1ccc(S(=O)(=O)N(C)C)cc1)c1nc2cc3c(cc2s1)OCCO3	T cruzi repl 61 (no result: PfHsp90 yeast 2)
COC(=O)C1=C(C)N(C)C(=NCc2ccccc2C(F)(F)F)NC1c1ccc(C(F)(F)F)cc1 (centres undefined)	none (no result: T cruzi repl, N-glyco inh, PvdQ inh, HSF1 activator, PfHsp90 yeast 2)
Cc1ccc(C(NC(=O)/C=C\c2ccc3c(c2)OCO3)C(=O)Nc2ccc3c(c2)OCO3)cc1 (centres undefined)	T cruzi repl inconclusive, HSF1 activator 99
Cc1cc(N2CCNC[C@@H]2C)ccc1N1C[C@@H](C)O[C@@H](C)C1	none (no result: T cruzi repl, N-glyco inh, PvdQ inh, HSF1 activator, PfHsp90 yeast 2)
Cc1nc(C)c(-c2csc(Nc3ccc(F)cc3)n2)s1	HSF1 activator 65 (no result: PfHsp90 yeast 2)
CCOC(=O)N(C)C[C@@H]1OCc2cn(nn2)CCCC(=O)N([C@H](C)CO)C[C@H]1C	none (no result: T cruzi repl, N-glyco inh, PvdQ inh, HSF1 activator, PfHsp90 yeast 2)
CC1=NOC(=O)/C1=C\c1ccc(-c2cc(Cl)ccc2Cl)o1	none (no result: CaV13 ICDI inh)
N#CC(C(=O)OC1CCCCC1)c1nc2ccccc2nc1N1CCCCC1 (centres undefined)	T cruzi repl 67 (no result: N-glyco inh, PvdQ inh, PfHsp90 yeast 2)
Nc1nonc1-n1nnc(C(=O)N/N=C/c2ccc(Cl)cc2Cl)c1CN1CCCCC1	none
CC1Cc2ccccc2N1C(=O)/C=C/c1cccc(F)c1 (centres undefined)	HSF1 activator 69.6 (no result: CaV13 ICDI inh)
COc1ccc(C(=O)Cn2nnc(-c3ccccc3-n3cnnn3)n2)cc1	none
CN1C(=O)C(CC(=O)Nc2ccc(Cl)cc2)N(Cc2ccco2)C1=S (centres undefined)	HSF1 activator 53
Cc1cc(C)nc(N(C#N)Cc2ccc([N+](=O)[O-])cc2)n1	PvdQ inh 49.2
Cc1ccc(NC(=O)CN(C)C(=O)/C=C/c2ccc3c(c2)OCO3)cc1	none (no result: T cruzi repl, HSF1 activator)
Cc1cc(C)nc(N(C#N)Cc2ccccc2)n1	PvdQ inh 38.1
CCOC(=O)c1c(NC(=O)CSc2nnc3c(n2)[nH]c2ccccc23)sc2c1CCN(C)C2	T cruzi repl 77 (no result: CaV13 ICDI inh)
CCOc1ccc2nc(NCCCNS(=O)(=O)c3ccc(C)cc3)c(C#N)cc2c1	CaV13 ICDI inh 32
O=C(c1ccc2c(c1)C(=O)NC2=O)c1ccc2c(c1)C(=O)NC2=O	none (no result: T cruzi repl, N-glyco inh, PvdQ inh, HSF1 activator, PfHsp90 yeast 2)
S=C1NCCN1c1ccc(Cl)cc1	none (no result: T cruzi repl, N-glyco inh, PvdQ inh, HSF1 activator, PfHsp90 yeast 2)
COc1ccc(CCNC(=O)c2ccc(CNS(=O)(=O)c3cccc(Cl)c3)cc2)cc1OC	HSF1 activator 60
O=C(Nc1ccc(F)cc1)C(c1cccc(F)c1)N1CCN(c2ccncc2)CC1 (centres undefined)	none (no result: T cruzi repl, N-glyco inh, PvdQ inh, HSF1 activator, PfHsp90 yeast 2)
Cc1ccc(C(C)NC(=O)CSc2ccc(S(=O)(=O)N3CCOCC3)cn2)cc1C (centres undefined)	none (no result: T cruzi repl, HSF1 activator)
CC(C)n1c(/C=C/c2ccccc2)nc2ccccc21	HSF1 activator 106.9
